Calls of active or inactive are those of the source. The calls are words filed in the database; no cut-off is given here.
Assays:
RAW264.7 [1] = test: Antiinflammatory activity in LPS-stimulated mouse RAW264.7 cells assessed as inhibition of IL6 production at 50 uM after 24 hrs by ELISA; type: functional, cell-based
How it was run: (§1)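 RAW264.7 cells at 1.5 × 10^5 cells/mL, pre-incubated 18 h in 24-well plates, then stimulated with LPS (1 µg/mL) alone or with test samples for 24 h. Samples dissolved in EtOH diluted with DMEM, solvent ≤0.1% final. NO in supernatant by Griess reagent (10 min, room temperature, light protected, absorbance 540 nm); IL-6 and TNF-α by ELISA. Mean ± SD.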

RAW264.7 [2] = test: Cytotoxicity against LPS-stimulated mouse RAW264.7 cells at 50 uM after 24 hrs by MTT assay; type: cell-based; conditions: raw264.7, 24 h
How it was run: (§2)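 Viability of RAW264.7 cells (1.5 × 10^5 cells/mL) after 24 h exposure to LPS (1 µg/mL) plus test sample, by MTT. MTT added for 4 h, formazan dissolved in DMSO, absorbance 540 nm. Means ± SD of duplicate (50, 100 µM) or triplicate (other concentrations) experiments.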

RAW264.7 [3] = test: Antiinflammatory activity in LPS-stimulated mouse RAW264.7 cells assessed as inhibition of NO production at 50 uM after 24 hrs by Griess reagent method; type: functional, cell-based
How it was run: (§3)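 Conditions used at 50 and 100 µM: RAW264.7 cells (1.5 × 10^5 cells/mL) stimulated with LPS (1 µg/mL) alone or with samples for 24 h. Supernatant NO measured by Griess reagent, absorbance 540 nm; IL-6 and TNF-α by ELISA. Means ± SD of duplicate experiments; blank and LPS-only controls.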

RAW264.7 [4] = test: Antiinflammatory activity in LPS-stimulated mouse RAW264.7 cells assessed as inhibition of TNFalpha production at 50 uM after 24 hrs by ELISA; type: functional, cell-based; how it was run: as §3
RAW264.7 [5] = test: Antiinflammatory activity in LPS-stimulated mouse RAW264.7 cells assessed as inhibition of NO production at 100 uM after 24 hrs by Griess reagent method; type: functional, cell-based; how it was run: as §3
RAW264.7 [6] = test: Cytotoxicity against LPS-stimulated mouse RAW264.7 cells at 100 uM after 24 hrs by MTT assay; type: cell-based; conditions: raw264.7, 24 h; how it was run: as §2
RAW264.7 [7] = test: Antiinflammatory activity in LPS-stimulated mouse RAW264.7 cells assessed as inhibition of NO production at 12.5 uM after 24 hrs by Griess reagent method; type: functional, cell-based; how it was run: as §1
RAW264.7 [8] = test: Antiinflammatory activity in LPS-stimulated mouse RAW264.7 cells assessed as inhibition of NO production at 25 uM after 24 hrs by Griess reagent method; type: functional, cell-based
How it was run: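 Test samples at 12.5 and 25.0 µM with LPS (1 µg/mL) on RAW264.7 cells (1.5 × 10^5 cells/mL) for 24 h. NO read by Griess method, IL-6 and TNF-α by ELISA. Means ± SD of triplicate experiments.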

RAW264.7 [9] = test: Antiinflammatory activity in LPS-stimulated mouse RAW264.7 cells assessed as inhibition of IL6 production at 12.5 uM after 24 hrs by ELISA; type: functional, cell-based; how it was run: as §1
RAW264.7 [10] = test: Antiinflammatory activity in LPS-stimulated mouse RAW264.7 cells assessed as inhibition of IL6 production at after 24 hrs by ELISA; type: functional, cell-based; how it was run: as §1
RAW264.7 [11] = test: Antiinflammatory activity in LPS-stimulated mouse RAW264.7 cells assessed as inhibition of NO production after 24 hrs by Griess reagent method; type: functional, cell-based; how it was run: as §1
RAW264.7 [12] = test: Antiinflammatory activity in LPS-stimulated mouse RAW264.7 cells assessed as inhibition of TNFalpha production at 12.5 uM after 24 hrs by ELISA; type: functional, cell-based; how it was run: as §1
RAW264.7 [13] = test: Antiinflammatory activity in LPS-stimulated mouse RAW264.7 cells assessed as inhibition of TNFalpha production after 24 hrs by ELISA; type: functional, cell-based; how it was run: as §1
RAW264.7 [14] = test: Antiinflammatory activity in LPS-stimulated mouse RAW264.7 cells assessed as inhibition of NO production at 10 uM after 24 hrs by Griess reagent method; type: functional, cell-based
How it was run: (§4)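 Samples and prostaglandin references tested at 10 and 30 µM alongside LPS (1 µg/mL) in RAW264.7 cells (1.5 × 10^5 cells/mL), 24 h; NO by Griess reagent. Triplicate experiments, means ± SD.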

RAW264.7 [15] = test: Antiinflammatory activity in LPS-stimulated mouse RAW264.7 cells assessed as inhibition of NO production at 30 uM after 24 hrs by Griess reagent method; type: functional, cell-based; how it was run: as §4
RAW264.7 [16] = test: Cytotoxicity against LPS-stimulated mouse RAW264.7 cells at 3.12 uM after 24 hrs by MTT assay; type: cell-based; conditions: raw264.7, 24 h; how it was run: as §2
RAW264.7 [17] = test: Cytotoxicity against LPS-stimulated mouse RAW264.7 cells at 6.25 uM after 24 hrs by MTT assay; type: cell-based; conditions: raw264.7, 24 h; how it was run: as §2
RAW264.7 [18] = test: Cytotoxicity against LPS-stimulated mouse RAW264.7 cells at 12.5 uM after 24 hrs by MTT assay; type: cell-based; conditions: raw264.7, 24 h; how it was run: as §2
RAW264.7 [19] = test: Cytotoxicity against LPS-stimulated mouse RAW264.7 cells at 10 uM after 24 hrs by MTT assay; type: cell-based; conditions: raw264.7, 24 h; how it was run: as §2
RAW264.7 [20] = test: Cytotoxicity against LPS-stimulated mouse RAW264.7 cells at 25 uM after 24 hrs by MTT assay; type: cell-based; conditions: raw264.7, 24 h; how it was run: as §2
RAW264.7 [21] = test: Antiinflammatory activity in LPS-stimulated mouse RAW264.7 cells assessed as inhibition of NO production at 6.25 uM after 24 hrs by Griess reagent method; type: functional, cell-based
How it was run: (§5)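 NO series at 3.12, 6.25 and 12.5 µM: RAW264.7 cells (1.5 × 10^5 cells/mL) co-treated with LPS (1 µg/mL) for 24 h; nitrite by Griess reagent. Means ± SD of triplicate experiments.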

RAW264.7 [22] = test: Antiinflammatory activity in LPS-stimulated mouse RAW264.7 cells assessed as inhibition of NO production at 3.12 uM after 24 hrs by Griess reagent method; type: functional, cell-based; how it was run: as §5

Compound	Activity (RAW264.7 [7])	Activity (RAW264.7 [8])	Activity (RAW264.7 [9])	Activity (RAW264.7 [10])	Activity (RAW264.7 [11])	Activity (RAW264.7 [12])	Activity (RAW264.7 [13])	other results
CC/C=C\CC1C(=O)CCC1CC(=O)OC (configuration not stated) [METHYL JASMONATE]	–	–	–	–	–	–	–	Activity (RAW264.7 [1]): Active; Activity (RAW264.7 [2]): Toxic; Activity (RAW264.7 [3]): Active; Activity (RAW264.7 [4]): Active; Activity (RAW264.7 [5]): Active; Activity (RAW264.7 [6]): Toxic
CCCCCC1C(=O)C=CC1CC(=O)NC(C)C (configuration not stated)	Active	Active	Active	Dose-dependent effect	Dose-dependent effect	Active	Dose-dependent effect	–
CC/C=C\CC1C(=O)C(C#N)=CC1CC(=O)OC (configuration not stated)	–	–	–	–	–	–	–	Activity (RAW264.7 [1]): Active; Activity (RAW264.7 [2]): Toxic; Activity (RAW264.7 [3]): Active; Activity (RAW264.7 [4]): Active; Activity (RAW264.7 [5]): Active; Activity (RAW264.7 [6]): Toxic
CCCCCC1C(=O)C(Cl)=CC1CC(=O)OC (configuration not stated)	–	Active	–	Dose-dependent effect	Dose-dependent effect	–	Dose-dependent effect	Activity (RAW264.7 [14]): Active; Activity (RAW264.7 [15]): Active
CC/C=C\CC1C(=O)C(Cl)=CC1CC(=O)O (configuration not stated)	Active	Active	Active	Dose-dependent effect	Dose-dependent effect	Active	Dose-dependent effect	–
CC/C=C\CC1C(=O)C=CC1CC(=O)OC (configuration not stated)	Active	Active	Active	Dose-dependent effect	Dose-dependent effect	Active	Dose-dependent effect	Activity (RAW264.7 [1]): Active; Activity (RAW264.7 [2]): Toxic; Activity (RAW264.7 [3]): Active; Activity (RAW264.7 [4]): Active; Activity (RAW264.7 [5]): Active; Activity (RAW264.7 [6]): Toxic
CCCCCC1C(=O)C(Br)=CC1CC(=O)OC (configuration not stated)	–	–	–	Dose-dependent effect	Dose-dependent effect	–	Dose-dependent effect	Activity (RAW264.7 [14]): Active; Activity (RAW264.7 [15]): Active; Activity (RAW264.7 [16]): Non-toxic; Activity (RAW264.7 [17]): Non-toxic; Activity (RAW264.7 [18]): Toxic; Activity (RAW264.7 [19]): Toxic; Activity (RAW264.7 [20]): Toxic; Activity (RAW264.7 [21]): Active; Activity (RAW264.7 [22]): Active
CC/C=C\CC1C(=O)C(C(=O)OC)=CC1CC(=O)OC (configuration not stated)	–	–	–	–	–	–	–	Activity (RAW264.7 [1]): Active; Activity (RAW264.7 [2]): Toxic; Activity (RAW264.7 [3]): Active; Activity (RAW264.7 [4]): Active; Activity (RAW264.7 [5]): Active; Activity (RAW264.7 [6]): Toxic
CC/C=C\CC1C(=O)C=CC1CC(=O)NC(C)C (configuration not stated)	Active	Active	Active	Dose-dependent effect	Dose-dependent effect	Active	Dose-dependent effect	–
CC/C=C\CC1C(=O)C(Cl)=CC1CC(=O)OC (configuration not stated)	–	Active	–	Dose-dependent effect	Dose-dependent effect	–	Dose-dependent effect	Activity (RAW264.7 [14]): Active; Activity (RAW264.7 [15]): Active
CC/C=C\CC1C(=O)C=CC1CC(=O)NCCO (configuration not stated)	Active	Active	Active	Dose-dependent effect	Dose-dependent effect	Active	Dose-dependent effect	–
CCCCCC1C(=O)C(Cl)=CC1CC(=O)O (configuration not stated)	Active	Active	Active	Dose-dependent effect	Dose-dependent effect	Active	Dose-dependent effect	–
CCCCCC1C(=O)C=CC1CC(=O)OC (configuration not stated)	–	–	–	Dose-dependent effect	Dose-dependent effect	–	Dose-dependent effect	–
CC/C=C\CC1C(=O)C(Br)=CC1CC(=O)OC (configuration not stated)	–	–	–	Dose-dependent effect	Dose-dependent effect	–	Dose-dependent effect	Activity (RAW264.7 [14]): Active; Activity (RAW264.7 [15]): Active; Activity (RAW264.7 [16]): Non-toxic; Activity (RAW264.7 [17]): Non-toxic; Activity (RAW264.7 [18]): Toxic; Activity (RAW264.7 [19]): Toxic; Activity (RAW264.7 [20]): Toxic; Activity (RAW264.7 [21]): Active; Activity (RAW264.7 [22]): Active
CCCCCC1C(=O)C(I)=CC1CC(=O)OC (configuration not stated)	–	–	–	Dose-dependent effect	Dose-dependent effect	–	Dose-dependent effect	–
CCCCCC1C(=O)C=CC1CC(=O)O (configuration not stated)	Active	Active	Active	Dose-dependent effect	Dose-dependent effect	Active	Dose-dependent effect	–
CCCCCC1C(=O)C=CC1CC(=O)NCCO (configuration not stated)	Active	Active	Active	Dose-dependent effect	Dose-dependent effect	Active	Dose-dependent effect	–
CC/C=C\CC1C(=O)C(I)=CC1CC(=O)OC (configuration not stated)	–	–	–	Dose-dependent effect	Dose-dependent effect	–	Dose-dependent effect	–
CC/C=C\CC1C(=O)C=CC1CC(=O)O (configuration not stated)	Active	Active	Active	Dose-dependent effect	Dose-dependent effect	Active	Dose-dependent effect	–

Source: ChEMBL document CHEMBL1152203, “New jasmonate analogues as potential anti-inflammatory agents” (Bioorg Med Chem, 2008)
